Compound activity: PubChem, several laboratories
A selection: hits, their analogues and other compounds. The true share with any hit is near 4.3%.
ALR inh: human ALR oxidase inhibition via reduced H2O2 | purified ALR, DTT oxidation, H2O2 HRP-luminol luminescence | inhibition, % (concentration not given with the values) | 290,000 compounds, 3.8% hits | AID 485317;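 active = mean replicate inhibition above about 79%, with every replicate also reaching it, limit read from the data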
Target sequence (P55789 whole entry, looked up): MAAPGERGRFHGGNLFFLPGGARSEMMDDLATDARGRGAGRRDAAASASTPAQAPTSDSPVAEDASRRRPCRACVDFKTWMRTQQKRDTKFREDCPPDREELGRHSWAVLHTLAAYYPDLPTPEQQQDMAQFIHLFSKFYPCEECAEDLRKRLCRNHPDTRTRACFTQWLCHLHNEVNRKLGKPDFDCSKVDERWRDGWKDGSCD
UBC9 SUMO inh: blocks human SUMOylation mediated by UBC9. 290,000 compounds, 0.36% hits. P63279. inhibition, % at 35 µM. HTRF SUMOylation assay, SAE1/SAE2 + UBC9, in vitro. AID 2006; in the data active = inhibition above about 50%, passing the limit was not always enough
Target sequence (P63279 whole entry, looked up): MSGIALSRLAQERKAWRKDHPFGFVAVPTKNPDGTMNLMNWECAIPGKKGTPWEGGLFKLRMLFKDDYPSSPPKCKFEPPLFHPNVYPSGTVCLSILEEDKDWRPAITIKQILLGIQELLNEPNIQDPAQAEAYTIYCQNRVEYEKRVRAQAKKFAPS
Rin1-Abl PPI inh: human Rin1-Abl interaction inhibition; inhibition, % at 7.35 µM; TR-FRET Rin1/Abl binding, biochemical; 360,000 compounds, 0.4% hits; in the data active = inhibition above about 5%, passing the limit was not always enough
RBBP9 inh: inhibitors of human serine hydrolase RBBP9 | O75884 | recombinant RBBP9, FP-Rh probe fluorescence polarization | inhibition, % at 7.94 µM | 220,000 compounds, 0.2% hits;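 active = inhibition above the campaign mean of all tested compounds plus 3 SD, cut at about 14% in these data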
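System: RBBP9 protein / Quantity: 2.5 µM RBBP9 dispensing solution, before mixing / Also added: Serine-hydrolase probe FP-Rh, 375 nM pre-mixing / Dosing: 7.94 µM single dose, 0.794% DMSO / Timing: enzyme-compound preincubation 30 min, then probe labeling 45 min, 25 °C / Signal: FP readout at 525/598 nm / Controls: DMSO-treated enzyme wells and wells lacking RBBP9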
PREPL inh: inhibitors of human prolyl oligopeptidase-like enzyme PREPL. recombinant PREPL, fluorescence polarization activity-based probe. inhibition, % at 5.96 µM. 320,000 compounds, 0.68% hits. AID 2751; in the data active = inhibition above about 43%
UBC13 inh: blocks human UBC13 polyubiquitin chain formation; P61088; TR-FRET; inhibition, % at 20 µM; 330,000 compounds, 0.47% hits; AID 485273; in the data active = inhibition above about 45%, passing the limit was not always enough
Target sequence (P61088 whole entry, looked up): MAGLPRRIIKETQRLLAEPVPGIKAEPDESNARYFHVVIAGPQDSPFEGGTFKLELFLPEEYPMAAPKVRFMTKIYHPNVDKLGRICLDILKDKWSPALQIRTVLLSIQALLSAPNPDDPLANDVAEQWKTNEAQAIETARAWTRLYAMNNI
Rin1-Abl confirm: confirmation of inhibitors of human Rin1-Abl interaction | shares compounds with Rin1-Abl PPI inh | TR-FRET Rin1-Abl binding, purified proteins | inhibition, % at 7.35 µM | 1,300 compounds, 49% hits | AID 602124
GFP quench-1: quenches GFP fluorescence, counter-screen for Rin1-Abl inhibitors. shares compounds with Rin1-Abl PPI inh. inhibitors/quenchers counterscreen. inhibition, % at 6.75 µM. 1,300 compounds, 8.5% hits;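 note: ABL1-eGFP fusion protein alone without its partner RIN1-SBP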
GFP quench dose: counter-screen for Rin1-Abl inhibitors: GFP quenchers, dose response. shares compounds with Rin1-Abl PPI inh. GFP fluorescence interference/quenching counterscreen. IC50, µM. 230 tested, under 10 active. AID 602182; call rule not given here;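 note: ABL1-eGFP fusion protein alone without its RIN1 binding partner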
GFP quench-2: counter-screen for Rin1-Abl interaction inhibitors: GFP fluorescence quenching | shares compounds with Rin1-Abl PPI inh | GFP fluorescence quenching counterscreen, biochemical | IC50, µM | 25 tested, under 10 active; call rule not given here
A number is an active result; . = inactive; / = no result shown. Cut-off read from the data, not from the text of the source, unless noted: active = inhibition above about 6.5%; inactive = the rest.

SMILES | ALR inh | UBC9 SUMO inh | Rin1-Abl PPI inh | RBBP9 inh | PREPL inh | UBC13 inh | Rin1-Abl confirm | GFP quench-1 | others
O=C(c1ccc(NS(=O)(=O)c2cccc3cccnc23)cc1)N1CCCCC1 | . | . | . | . | . | . | / | /
Oc1cc2c(cc1O)C1c3ccc(O)c(O)c3OCC1(O)C2 (centres undefined) | 100 | . | 31 | . | . | . | 31 | 20
C[C@H](CO)N1C[C@H](C)[C@@H](CN(C)Cc2ccc(-c3ccccc3)cc2)Oc2c(NS(=O)(=O)c3ccccc3)cccc2C1=O | . | / | 14 | / | . | . | 9.6 | .
Cc1noc(C)c1NC(=O)NC(c1ccccc1)c1ccccc1 | . | . | 6.3 | . | . | . | . | .
Cn1nc(C2CC2)cc1NC(=O)C1(C)CCN1C(=O)c1ccccc1CCc1ccccc1 (centres undefined) | / | / | . | / | / | / | / | /
Nc1cnc(Br)cc1Br | . | . | . | . | . | . | / | /
COc1cccc(NC(=O)N(C)C[C@H]2OCc3cnnn3CCCC(=O)N([C@H](C)CO)C[C@@H]2C)c1 | / | / | . | / | / | / | / | /
CC(C)c1ccc(/C=N/Nc2cc(N3CCOCC3)nc(N3CCOCC3)n2)cc1 | . | . | . | . | . | . | / | /
COc1ccc(S(=O)(=O)N(C)C[C@H]2Oc3ccc(NC(=O)C4CC4)cc3C(=O)N([C@H](C)CO)C[C@@H]2C)cc1 | . | / | 19 | / | . | . | 26 | .
CCOC(=O)C1CCN(C(=O)Nc2ccc(NC(=O)C3CCN(C(=O)OCC)CC3)cc2)CC1 | . | . | 14 | . | . | . | 11 | .
CC[C@@H](NCCCn1ccc(NC(=O)OCc2ccccc2)nc1=O)c1ccccc1 | / | / | 8.4 | / | / | / | 8.8 | .
O=C(Cc1sc(-c2ccccc2)nc1-c1ccccc1)Nc1ccccc1 | . | . | . | . | . | . | / | /
O=C(O)c1ccc(-c2ncc[nH]2)cc1 | . | . | 9.3 | . | . | . | . | .
Cc1cc(C)cc(N(CC(=O)NCCSCc2ccccc2)S(C)(=O)=O)c1 | . | . | . | . | . | . | / | /
CCOC(=O)C1CCN(C(=O)c2cccc(NC3=NC4CS(=O)(=O)CC4S3)c2)CC1 (centres undefined) | . | . | 18 | / | . | . | 15 | .
COc1cc(CN2C[C@@H](CO)O[C@@H](n3cnc4c(NCc5ccc(F)cc5)ncnc43)C2)cc(OC)c1OC | / | / | 11 | / | / | / | 6.5 | .
CCOC(=O)CCCCCC(=O)Nc1ccc2c(c1)C(=O)N([C@H](C)CO)C[C@H](C)[C@@H](CN(C)S(C)(=O)=O)OCCCC[C@@H](C)O2 | / | / | 10 | / | / | / | 14 | .
CCOC(=O)CSCc1nc(-c2ccc(Cl)cc2)oc1C | . | . | . | . | . | . | / | /
CC1CCCN(C(=O)C2CCN(S(=O)(=O)c3ccc4c(c3)CC(C)N4C(=O)C3CC3)CC2)C1 (centres undefined) | . | . | 15 | / | . | . | . | .
CC(C)N(C)c1ncnc2c1ncn2[C@H]1CN(Cc2ccc(Cl)cc2)C[C@@H](CO)O1 | / | / | 6.2 | / | / | / | 6.3 | .
O=C(CN1CCN(Cc2ccc(Cl)cc2)CC1)N/N=C/c1ccccc1F | . | . | . | . | . | . | / | /
COc1ccc(/C=C2\Oc3cc(OCC(=O)N4CC(O)C[C@H]4C(=O)O)ccc3C2=O)cc1OC (some centres undefined) | / | . | . | / | . | . | / | /
CCC(NS(=O)(=O)c1ccc(C)cc1)C(=O)N1CCN(c2ccccn2)CC1 (centres undefined) | . | . | . | . | . | . | / | /
CC[C@]12c3[nH]c4ccc(Cl)cc4c3CCN1C(=O)[C@@H](CC(=O)NCC13CC4CC(CC(C4)C1)C3)C[C@@H]2C(=O)N1CCN(C(=O)c2ccco2)CC1 | / | / | 21 | / | / | / | 16 | .
Cc1ccc(C(=O)N[C@H](C(=O)Nc2cc(Cl)cc(Cl)c2)C(C)C)cc1 | . | . | 5.8 | . | . | . | . | .
SMILES | ALR inh | UBC9 SUMO inh | Rin1-Abl PPI inh | RBBP9 inh | PREPL inh | UBC13 inh | Rin1-Abl confirm | GFP quench-1 | others
COc1ccccc1CNC(=O)c1ccc(NS(=O)(=O)c2cccs2)cc1 | . | . | . | / | . | . | / | /
CCCS(=O)(=O)NC(=O)C1(C)CCCN(C(=O)c2cc(-c3cccs3)oc2C)C1 (centres undefined) | / | / | . | / | / | / | / | /
CN(CC(=O)Nc1ccc(Cl)c(Cl)c1)C(=O)/C=C/c1ccc(F)cc1 | . | . | 9.5 | . | . | . | . | .
O=C(Cc1ccc(NC(=O)C2CCN(C(=O)C3CC3)CC2)cc1)Nc1ccc(C(=O)N2CCOCC2)cc1 | / | / | 8.9 | / | / | / | 9.7 | .
CN1CC2(C)OC(=O)C(Cl)=C2CC1c1ccccc1 (centres undefined) | . | . | 6.2 | . | . | . | . | .
CCOC(=O)N1CCC(Nc2ncnc3c2cnn3-c2ccccc2)CC1 | . | . | 9.9 | . | . | . | . | .
CS(=O)(=O)c1ccc(S(=O)CC(=O)Oc2ccc(Cl)cc2)c([N+](=O)[O-])c1 (centres undefined) | . | . | / | . | . | . | / | /
COc1ccc(NC(=O)CSc2nnc(-c3ccncc3)n2CC2CCCO2)c(OC)c1 (centres undefined) | . | . | . | . | . | . | / | /
Cc1[nH]c(=O)[nH]c1C(=O)CCCCC(=O)O | . | . | 89 | . | . | . | 98 | . | GFP quench dose=.
O=C(Cc1ccc(NC(=O)C2CCN(C(=O)C3CCCC3)CC2)cc1)Nc1ccc(C(=O)N2CCOCC2)cc1 | / | / | 67 | / | / | / | 70 | . | GFP quench dose=.;GFP quench-2=.
Cc1[nH][nH]c(=O)c1C(c1c(C)[nH][nH]c1=O)c1cn(Cc2cccc3ccccc23)c2ccccc12 | . | . | 19 | . | . | . | 6.5 | .
COc1ccc(Cl)cc1NC(=O)/C=C\C(=O)O | . | . | 5.4 | . | . | . | . | .
CC(=O)c1ccc(NC(=O)C2(S(=O)(=O)c3ccccc3)CC2)cc1 | . | . | 10 | . | . | . | . | .
CC[C@]12c3[nH]c4ccc(OC)cc4c3CCN1C(=O)C(CC(=O)NCC13CC4CC(CC(C4)C1)C3)C[C@@H]2C(=O)N1CCN(C(=O)c2ccco2)CC1 (some centres undefined) | / | / | 54 | / | / | / | 59 | . | GFP quench dose=.
CC1CN(c2ccc(S(=O)(=O)N3CCCC3)cn2)CC(C)O1 (centres undefined) | . | . | . | . | . | . | / | /
CCC(=NNc1ccc([N+](=O)[O-])cc1[N+](=O)[O-])c1ccccc1 | / | / | . | / | / | / | / | /
CC(Sc1n[nH]c(-c2ccccc2)n1)C(=O)c1c(N)n(C)c(=O)n(C)c1=O (centres undefined) | . | / | . | / | . | . | / | /
